Tests used:
Acetyl-CoA carboxylase 2 = Acetyl-CoA carboxylase 2 (Homo sapiens, UniProt O00763); experiment: Inhibition of human recombinant ACC 2 expressed in baculovirus expression system by FAS-coupled assay
Method in brief: (§1)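 Recombinant human ACC1 or ACC2 (baculovirus-expressed, purified), 2-4.5 nM, preincubated 10 min with compound in DMSO and FAS (1 µg/assay) in 50 mM HEPES pH 7.5, 10 mM sodium citrate, 20 mM MgCl2, 6 mM NaHCO3. Substrate mix then added: 2.4 µM [3H]acetyl-CoA, 47.6 µM acetyl-CoA, 100 µM NADPH, 0.125 mM ATP. Run 30 min at room temperature, stopped with EDTA. [3H]palmitic acid counted on phospholipid FlashPlate. IC50 averaged from 2–4 experiments.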

Acetyl-CoA carboxylase 1 = Acetyl-CoA carboxylase 1 (Homo sapiens, UniProt Q13085); experiment: Inhibition of human recombinant ACC 1 expressed in baculovirus expression system by FAS-coupled assay; method in brief: as §1
Homo sapiens [1] = species: Homo sapiens; experiment: Selectivity ratio of IC50 for human ACC 1 to IC50 for human ACC 2
Homo sapiens [2] = species: Homo sapiens; experiment: Selectivity ratio of IC50 for human ACC 2 to IC50 for human ACC 1

Acetyl-CoA carboxylase 2, sequence (O00763 whole entry): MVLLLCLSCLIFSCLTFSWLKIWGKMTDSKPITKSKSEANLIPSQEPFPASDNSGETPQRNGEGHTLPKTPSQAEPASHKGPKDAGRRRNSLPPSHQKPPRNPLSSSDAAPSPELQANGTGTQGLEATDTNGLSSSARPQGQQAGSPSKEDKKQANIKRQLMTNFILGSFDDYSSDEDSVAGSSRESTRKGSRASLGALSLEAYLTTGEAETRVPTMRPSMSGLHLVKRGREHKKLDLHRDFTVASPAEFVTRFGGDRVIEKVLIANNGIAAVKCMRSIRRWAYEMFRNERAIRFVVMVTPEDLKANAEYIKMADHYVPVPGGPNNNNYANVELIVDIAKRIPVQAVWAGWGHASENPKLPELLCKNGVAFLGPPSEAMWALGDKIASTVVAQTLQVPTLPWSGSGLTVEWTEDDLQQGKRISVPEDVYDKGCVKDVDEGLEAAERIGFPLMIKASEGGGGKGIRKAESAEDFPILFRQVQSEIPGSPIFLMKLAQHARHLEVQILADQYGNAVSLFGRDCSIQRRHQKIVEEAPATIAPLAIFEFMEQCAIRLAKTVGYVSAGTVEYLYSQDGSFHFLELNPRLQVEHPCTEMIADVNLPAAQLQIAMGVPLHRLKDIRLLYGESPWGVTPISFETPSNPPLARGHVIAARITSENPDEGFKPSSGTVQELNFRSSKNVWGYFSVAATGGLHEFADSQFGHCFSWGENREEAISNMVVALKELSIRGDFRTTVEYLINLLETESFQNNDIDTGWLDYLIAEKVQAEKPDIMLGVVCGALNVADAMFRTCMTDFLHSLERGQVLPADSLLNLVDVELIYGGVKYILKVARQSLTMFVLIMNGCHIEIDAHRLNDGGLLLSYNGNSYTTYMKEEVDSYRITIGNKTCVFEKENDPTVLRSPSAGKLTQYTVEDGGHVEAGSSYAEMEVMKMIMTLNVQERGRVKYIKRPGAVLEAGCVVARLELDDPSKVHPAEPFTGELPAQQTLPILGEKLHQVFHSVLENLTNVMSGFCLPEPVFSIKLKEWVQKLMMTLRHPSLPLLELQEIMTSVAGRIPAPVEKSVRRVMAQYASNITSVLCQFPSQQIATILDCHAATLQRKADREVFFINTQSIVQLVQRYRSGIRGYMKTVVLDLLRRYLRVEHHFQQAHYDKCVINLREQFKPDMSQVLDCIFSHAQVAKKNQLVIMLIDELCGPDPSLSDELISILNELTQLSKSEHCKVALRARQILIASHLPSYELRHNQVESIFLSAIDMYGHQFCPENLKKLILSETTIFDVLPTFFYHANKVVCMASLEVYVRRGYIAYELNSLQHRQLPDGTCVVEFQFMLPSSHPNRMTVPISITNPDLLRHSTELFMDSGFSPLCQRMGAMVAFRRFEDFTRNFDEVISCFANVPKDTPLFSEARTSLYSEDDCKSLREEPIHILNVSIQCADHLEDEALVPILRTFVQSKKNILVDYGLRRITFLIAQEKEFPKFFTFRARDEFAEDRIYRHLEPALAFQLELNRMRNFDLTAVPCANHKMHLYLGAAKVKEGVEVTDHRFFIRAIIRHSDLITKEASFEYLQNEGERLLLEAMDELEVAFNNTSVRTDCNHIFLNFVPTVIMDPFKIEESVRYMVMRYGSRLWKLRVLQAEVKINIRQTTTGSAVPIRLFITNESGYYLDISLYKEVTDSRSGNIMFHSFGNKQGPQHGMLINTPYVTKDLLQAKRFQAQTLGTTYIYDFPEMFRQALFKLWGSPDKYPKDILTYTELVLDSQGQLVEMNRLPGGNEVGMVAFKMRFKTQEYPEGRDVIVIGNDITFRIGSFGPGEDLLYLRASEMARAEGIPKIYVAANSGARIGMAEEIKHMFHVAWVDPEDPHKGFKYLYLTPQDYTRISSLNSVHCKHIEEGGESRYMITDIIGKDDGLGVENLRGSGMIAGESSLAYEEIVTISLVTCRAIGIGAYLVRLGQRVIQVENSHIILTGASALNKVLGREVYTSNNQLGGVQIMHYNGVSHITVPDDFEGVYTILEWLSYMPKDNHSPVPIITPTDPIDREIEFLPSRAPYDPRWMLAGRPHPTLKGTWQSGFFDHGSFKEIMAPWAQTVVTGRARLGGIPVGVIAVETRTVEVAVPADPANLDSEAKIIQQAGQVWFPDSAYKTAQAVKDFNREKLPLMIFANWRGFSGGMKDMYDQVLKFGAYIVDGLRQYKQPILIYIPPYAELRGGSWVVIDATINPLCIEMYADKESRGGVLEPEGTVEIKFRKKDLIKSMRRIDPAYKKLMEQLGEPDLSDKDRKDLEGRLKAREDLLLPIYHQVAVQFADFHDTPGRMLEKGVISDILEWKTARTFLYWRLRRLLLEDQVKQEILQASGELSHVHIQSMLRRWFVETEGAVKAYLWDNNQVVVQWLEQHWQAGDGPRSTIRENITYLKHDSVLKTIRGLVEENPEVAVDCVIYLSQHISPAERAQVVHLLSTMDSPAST

| SMILES | IC50 (Acetyl-CoA carboxylase 2) [nM] | IC50 (Acetyl-CoA carboxylase 1) [nM] | Selectivity ratio (Homo sapiens [1]) | Selectivity ratio (Homo sapiens [2]) |
| --- | --- | --- | --- | --- |
| CCOc1ccc(Oc2ccc(-c3ccc(C(C)NC(C)=O)cc3)cn2)cc1 (stereo unspecified) | 274 | > 30000 | > 100 | – |
| CCCCC(=O)NC(C)c1ccc(-c2ccc(Oc3ccc(OCCC)cc3)nc2)cc1 (stereo unspecified) | 1510 | > 30000 | – | – |
| CCCOc1cccc(Oc2ccc(-c3ccc(C(C)NC(C)=O)cc3)cc2)c1 (stereo unspecified) | 12 | 13 | – | – |
| CCOc1cccc(Oc2ccc(-c3ccc(C(C)NC(C)=O)cc3)cc2)c1 (stereo unspecified) | 102 | 8580 | 84 | – |
| CC(=O)NC(C)c1ccc(-c2ccc(Oc3ccc(OCc4ccccc4)cc3)cc2)cc1 (stereo unspecified) | > 30000 | > 30000 | – | – |
| CC(=O)NC(C)c1ccc(-c2ccc(Oc3ccc(OC(C)C)cc3)cc2)cc1 (stereo unspecified) | 33 | 17 | – | – |
| CC(=O)NC(C)c1ccc(-c2ccc(Oc3ccc(OCc4ccccc4)cc3)nc2)cc1 (stereo unspecified) | 117 | 58 | – | – |
| CC(=O)NC(C)c1ccc(-c2ccc(Oc3ccc(Cc4ccccc4)cc3)cc2)cc1 (stereo unspecified) | 945 | 39 | – | 24 |
| CC(=O)NC(C)c1ccc(-c2ccc(Oc3cccc(Oc4ccccc4)c3)nc2)cc1 (stereo unspecified) | 32 | 49 | – | – |
| COc1cccc(Oc2ccc(-c3ccc(C(C)NC(C)=O)cc3)cc2)c1 (stereo unspecified) | 373 | > 30000 | > 80 | – |
| CCCOc1cccc(Oc2ccc(-c3ccc(C(C)NC(=O)c4cn[nH]c4)cc3)cc2)c1 (stereo unspecified) | 609 | 36 | – | 17 |
| CCCc1ccc(Oc2ccc(-c3ccc(C(C)NC(C)=O)cc3)cc2)cc1 (stereo unspecified) | 114 | 81 | – | – |
| CCCOc1ccc(Oc2ccc(-c3ccc(C(C)NC(=O)CCC)cc3)cc2)cc1 (stereo unspecified) | > 30000 | 2770 | – | – |
| CCCOc1ccc(Oc2ccc(-c3ccc(C(C)NC(=O)C(C)C)cc3)cn2)cc1 (stereo unspecified) | 156 | 451 | – | – |
| CCCOc1ccc(Oc2ccc(-c3ccc(C(C)NC(=O)CC)cc3)cn2)cc1 (stereo unspecified) | 35 | 69 | 2 | – |
| CC(=O)NC(C)c1ccc(-c2ccc(Oc3ccc(-c4c(O)ccc5c4CCCC5)cc3)cc2)cc1 (stereo unspecified) | 268 | 140 | – | – |
| CC(=O)NC(C)c1ccc(-c2ccc(Oc3cccc(Oc4ccccc4)c3)cc2)cc1 (stereo unspecified) | 16 | 41 | – | – |
| CCCOc1ccc(Oc2ccc(-c3ccc(C(C)NC(=O)CCC)cc3)cn2)cc1 (stereo unspecified) | 494 | 4200 | – | – |
| CCCOc1ccc(Oc2ccc(-c3ccc(C(C)NC(=O)COC)cc3)cn2)cc1 (stereo unspecified) | 881 | > 30000 | – | – |
| CC(=O)NC(C)c1ccc(-c2ccc(Oc3ccc(OC(C)C)cc3)nc2)cc1 (stereo unspecified) | 93 | 415 | – | – |
| CCCOc1ccc(Oc2ccc(-c3ccc(C(C)NC(C)=O)cc3)cc2)cc1 (stereo unspecified) | 14 | 17 | – | – |

| SMILES | IC50 (Acetyl-CoA carboxylase 2) [nM] | IC50 (Acetyl-CoA carboxylase 1) [nM] | Selectivity ratio (Homo sapiens [1]) | Selectivity ratio (Homo sapiens [2]) |
| --- | --- | --- | --- | --- |
| CCCOc1ccc(Oc2ccc(-c3ccc(C(C)NC(=O)C(C)C)cc3)cc2)cc1 (stereo unspecified) | 214 | 188 | – | – |
| CCCOc1ccc(Oc2ccc(-c3ccc(C(C)NC(=O)COC)cc3)cc2)cc1 (stereo unspecified) | 718 | 753 | – | – |
| CCCCC(=O)NC(C)c1ccc(-c2ccc(Oc3ccc(OCCC)cc3)cc2)cc1 (stereo unspecified) | > 30000 | > 30000 | – | – |
| CC(=O)NC(C)c1ccc(-c2ccc(Oc3ccc(C(=O)c4ccccc4)cc3)cc2)cc1 (stereo unspecified) | 113 | 35 | – | – |
| CC(=O)NC(C)c1ccc(-c2ccc(Oc3ccc(OC(C)C)cc3)cc2C)c(C)c1 (stereo unspecified) | 88 | 592 | – | – |
| CC(=O)NC(C)c1ccc(-c2ccc(Oc3ccc(OC(C)C)cc3)cc2C)cc1 (stereo unspecified) | 35 | 16 | – | – |
| CCCOc1ccc(Oc2ccc(-c3ccc(C(C)NC(=O)c4cn[nH]c4)cc3)cn2)cc1 (stereo unspecified) | 2540 | > 30000 | – | – |
| CCCOc1ccc(Oc2ccc(-c3ccc(C(C)NC(=O)C(C)O)cc3)cc2)cc1 (racemic) | 1840 | 2060 | – | – |
| CCCOc1ccc(Oc2ccc(-c3ccc(C(C)NC(C)=O)cc3)cn2)cc1 (stereo unspecified) | 18 | 110 | 6 | – |
| CCCOc1ccc(Oc2ccc(-c3ccc(C(C)NC(=O)CC)cc3)cc2)cc1 (stereo unspecified) | 202 | 47 | – | – |
| CCCOc1ccc(Oc2ccc(-c3ccc(C(C)NC(=O)C4CC4)cc3)cn2)cc1 (stereo unspecified) | 141 | 319 | – | – |
| CCOc1ccc(Oc2ccc(-c3ccc(C(C)NC(C)=O)cc3)cc2)cc1 (stereo unspecified) | 119 | 1630 | 14 | – |
| CCCOc1ccc(Oc2ccc(-c3ccc(C(C)NC(=O)OCC)cc3)cc2)cc1 (stereo unspecified) | 3100 | > 30000 | – | – |
| CCCOc1ccc(Oc2ccc(-c3ccc(C(C)NC(=O)OCC)cc3)cn2)cc1 (stereo unspecified) | 227 | 8150 | – | – |
| CC(=O)NC(C)c1ccc(-c2ccc(Oc3ccc(Oc4ccccc4)cc3)cc2)cc1 (stereo unspecified) | 7 | 14 | – | – |
| CCCOc1ccc(Oc2ccc(-c3ccc(C(C)NC(=O)C4CC4)cc3)cc2)cc1 (stereo unspecified) | 550 | 296 | – | – |
| CCCOc1ccc(Oc2ccc(-c3ccc([C@@H](C)NC(C)=O)cc3)cn2)cc1 | 777 | > 30000 | – | – |
| COCCc1ccc(Oc2ccc(-c3ccc(C(C)NC(C)=O)cc3)cc2)cc1 (stereo unspecified) | > 30000 | 89 | – | > 300 |
| CC(=O)NC(C)c1ccc(-c2ccc(Oc3ccc(OC(C)C)cc3)cc2)c(C)c1 (stereo unspecified) | 303 | 2490 | – | – |
| CCCOc1ccc(Oc2ccc(-c3ccc([C@H](C)NC(C)=O)cc3)cn2)cc1 | 8 | 35 | – | – |

Reference: ChEMBL document CHEMBL1156049, “Potent biphenyl- and 3-phenyl pyridine-based inhibitors of acetyl-CoA carboxylase” (Bioorg Med Chem Lett, 2009)
